Laboratory results as given in ChEMBL document CHEMBL5058577, “EUbOPEN Chemogenomics Library 2 (Multiplex)” (2022).

Test system: Fibroblast
Assay: Multiplex assay against human fibroblast
Assay type: toxicity, cell-based
Outline: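 Per cents of healthy-nucleus cells form the tubulin, mitochondrial-mass and membrane-permeability phenotype values. Live cells were stained at seeding with Hoechst33342, BioTracker Green Microtubule Cytoskeleton Dye, MitoTracker Red and Annexin V Alexa Fluor 680. After compound addition they were imaged on a CQ1 microscope at 37°C and 5% CO2, and CellPathfinder machine-learning gating split them into Hoechst high-intensity objects or normal cells, normal cells into healthy, pyknosed or fragmented nuclei, and pyknosed cells into mitotic or apoptotic.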

[1] = 12 h, 1 µM, compound concentration 1 uM, replicate 1
[2] = 12 h, 1 µM, compound concentration 1 uM, replicate 2
[3] = 12 h, 10 µM, compound concentration 10 uM, replicate 1
[4] = 12 h, 10 µM, compound concentration 10 uM, replicate 2
[5] = 24 h, 1 µM, compound concentration 1 uM, replicate 1
[6] = 24 h, 1 µM, compound concentration 1 uM, replicate 2
[7] = 24 h, 10 µM, compound concentration 10 uM, replicate 1
[8] = 24 h, 10 µM, compound concentration 10 uM, replicate 2
[9] = 48 h, 1 µM, compound concentration 1 uM, replicate 1
[10] = 48 h, 1 µM, compound concentration 1 uM, replicate 2
[11] = 48 h, 10 µM, compound concentration 10 uM, replicate 1
[12] = 48 h, 10 µM, compound concentration 10 uM, replicate 2

O=C(NCCNCC(O)COc1ccc(O)cc1)N1CCOCC1.O=C(NCCNCC(O)COc1ccc(O)cc1)N1CCOCC1.O=C(O)/C=C/C(=O)O (centres undefined) [XAMOTEROL FUMARATE]
Population Apoptotic (%) [1]: 63% | Population Fragmented Nuclei (%) [1]: 15% | Population Healthy Nuclei (%) [1]: 67% | Population Hoechst High Intensity Objects (%) [1]: 2% | Population Membrane Permeable-Phenotype (%) [1]: 1% | Population Mitochondria Different-Phenotype (%) [1]: 4% | Population Mitotic Cells (%) [1]: 36% | Population Normal (%) [1]: 97% | Population Pyknosed Nuclei (%) [1]: 17% | Population Tubulin-Different-Phenotype (%) [1]: 24% | Total Cell Count [1]: 114 | Population Apoptotic (%) [2]: 43% | Population Fragmented Nuclei (%) [2]: 23% | Population Healthy Nuclei (%) [2]: 53% | Population Hoechst High Intensity Objects (%) [2]: 4% | Population Membrane Permeable-Phenotype (%) [2]: 16% | Population Mitochondria Different-Phenotype (%) [2]: 7% | Population Mitotic Cells (%) [2]: 56% | Population Normal (%) [2]: 95% | Population Pyknosed Nuclei (%) [2]: 23% | Population Tubulin-Different-Phenotype (%) [2]: 55% | Total Cell Count [2]: 167 | Population Apoptotic (%) [3]: 30% | Population Fragmented Nuclei (%) [3]: 21% | Population Healthy Nuclei (%) [3]: 64% | Population Hoechst High Intensity Objects (%) [3]: 4% | Population Membrane Permeable-Phenotype (%) [3]: 2% | Population Mitochondria Different-Phenotype (%) [3]: 5% | Population Mitotic Cells (%) [3]: 70% | Population Normal (%) [3]: 95% | Population Pyknosed Nuclei (%) [3]: 14% | Population Tubulin-Different-Phenotype (%) [3]: 32% | Total Cell Count [3]: 143 | Population Apoptotic (%) [4]: 17% | Population Fragmented Nuclei (%) [4]: 30% | Population Healthy Nuclei (%) [4]: 49% | Population Hoechst High Intensity Objects (%) [4]: 5% | Population Membrane Permeable-Phenotype (%) [4]: 4% | Population Mitochondria Different-Phenotype (%) [4]: 11% | Population Mitotic Cells (%) [4]: 82% | Population Normal (%) [4]: 94% | Population Pyknosed Nuclei (%) [4]: 20% | Population Tubulin-Different-Phenotype (%) [4]: 43% | Total Cell Count [4]: 154 | Population Apoptotic (%) [5]: 68% | Population Fragmented Nuclei (%) [5]: 20% | Population Healthy Nuclei (%) [5]: 63% | Population Hoechst High Intensity Objects (%) [5]: 1% | Population Membrane Permeable-Phenotype (%) [5]: 2% | Population Mitochondria Different-Phenotype (%) [5]: 2% | Population Mitotic Cells (%) [5]: 31% | Population Normal (%) [5]: 98% | Population Pyknosed Nuclei (%) [5]: 15% | Population Tubulin-Different-Phenotype (%) [5]: 25% | Total Cell Count [5]: 121 | Population Apoptotic (%) [6]: 50% | Population Fragmented Nuclei (%) [6]: 28% | Population Healthy Nuclei (%) [6]: 52% | Population Hoechst High Intensity Objects (%) [6]: 2% | Population Membrane Permeable-Phenotype (%) [6]: 18% | Population Mitochondria Different-Phenotype (%) [6]: 6% | Population Mitotic Cells (%) [6]: 50% | Population Normal (%) [6]: 97% | Population Pyknosed Nuclei (%) [6]: 19% | Population Tubulin-Different-Phenotype (%) [6]: 63% | Total Cell Count [6]: 149 | Population Apoptotic (%) [7]: 62% | Population Fragmented Nuclei (%) [7]: 20% | Population Healthy Nuclei (%) [7]: 67% | Population Hoechst High Intensity Objects (%) [7]: 1% | Population Membrane Permeable-Phenotype (%) [7]: 0% | Population Mitochondria Different-Phenotype (%) [7]: 0% | Population Mitotic Cells (%) [7]: 37% | Population Normal (%) [7]: 98% | Population Pyknosed Nuclei (%) [7]: 12% | Population Tubulin-Different-Phenotype (%) [7]: 31% | Total Cell Count [7]: 135 | Population Apoptotic (%) [8]: 42% | Population Fragmented Nuclei (%) [8]: 34% | Population Healthy Nuclei (%) [8]: 54% | Population Membrane Permeable-Phenotype (%) [8]: 5% | Population Mitochondria Different-Phenotype (%) [8]: 8% | Population Mitotic Cells (%) [8]: 57% | Population Pyknosed Nuclei (%) [8]: 11% | Population Tubulin-Different-Phenotype (%) [8]: 41% | Total Cell Count [8]: 172 | Population Apoptotic (%) [9]: 65% | Population Fragmented Nuclei (%) [9]: 27% | Population Healthy Nuclei (%) [9]: 57% | Population Hoechst High Intensity Objects (%) [9]: 1% | Population Membrane Permeable-Phenotype (%) [9]: 1% | Population Mitochondria Different-Phenotype (%) [9]: 2% | Population Mitotic Cells (%) [9]: 35% | Population Normal (%) [9]: 98% | Population Pyknosed Nuclei (%) [9]: 15% | Population Tubulin-Different-Phenotype (%) [9]: 21% | Total Cell Count [9]: 131 | Population Apoptotic (%) [10]: 40% | Population Fragmented Nuclei (%) [10]: 42% | Population Healthy Nuclei (%) [10]: 46% | Population Hoechst High Intensity Objects (%) [10]: 2% | Population Membrane Permeable-Phenotype (%) [10]: 7% | Population Mitochondria Different-Phenotype (%) [10]: 4% | Population Mitotic Cells (%) [10]: 60% | Population Normal (%) [10]: 97% | Population Pyknosed Nuclei (%) [10]: 10% | Population Tubulin-Different-Phenotype (%) [10]: 65% | Total Cell Count [10]: 140 | Population Apoptotic (%) [11]: 56% | Population Fragmented Nuclei (%) [11]: 25% | Population Healthy Nuclei (%) [11]: 62% | Population Hoechst High Intensity Objects (%) [11]: 4% | Population Membrane Permeable-Phenotype (%) [11]: 1% | Population Mitochondria Different-Phenotype (%) [11]: 3% | Population Mitotic Cells (%) [11]: 43% | Population Normal (%) [11]: 95% | Population Pyknosed Nuclei (%) [11]: 11% | Population Tubulin-Different-Phenotype (%) [11]: 33% | Total Cell Count [11]: 144 | Population Apoptotic (%) [12]: 52% | Population Fragmented Nuclei (%) [12]: 33% | Population Healthy Nuclei (%) [12]: 54% | Population Hoechst High Intensity Objects (%) [12]: 3% | Population Membrane Permeable-Phenotype (%) [12]: 6% | Population Mitochondria Different-Phenotype (%) [12]: 4% | Population Mitotic Cells (%) [12]: 47% | Population Normal (%) [12]: 96% | Population Tubulin-Different-Phenotype (%) [12]: 48% | Total Cell Count [12]: 157
